Laboratory results: ChEMBL document CHEMBL5038594, “Structural Fine-Tuning of Desmuramylpeptide NOD2 Agonists Defines Their In Vivo Adjuvant Activity” (J Med Chem, 2021)
Calls of active or inactive are those of the source. No cut-off for these calls is given here.

Experiments:
[1] = Cytotoxicity against HEK-Blue hNOD2 cells assessed as reduction in metabolic activity at 20 uM incubated for 18 hrs by MTS assay; assay type: toxicity, cell-based; details: human, hek-blue hnod2, 18 h
Method in brief: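 HEK-Blue NOD2 cells, 40 000 per well, exposed to 20 μM compound or 0.1% DMSO for 18 h at 37 °C, 5% CO2. Metabolic activity measured by MTS (CellTiter 96 AQueous One) reagent. Duplicates, two independent biological replicates.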

[2] = molecular target: T1, Nucleotide-binding oligomerization domain-containing protein 1 (Homo sapiens) (UniProt Q9Y239); assay: Agonist activity at NOD1 in HEK-Blue hNOD2 cells assessed as increase in NFkappaB transactivation-mediated SEAP activity measured after 18 hrs by spectrophotometric method; assay type: cell-based; details: HEK-Blue hNOD1, in the assay text read “HEK-Blue hNOD1 cells” for “HEK-Blue hNOD2 cells”
T1 sequence (whole entry): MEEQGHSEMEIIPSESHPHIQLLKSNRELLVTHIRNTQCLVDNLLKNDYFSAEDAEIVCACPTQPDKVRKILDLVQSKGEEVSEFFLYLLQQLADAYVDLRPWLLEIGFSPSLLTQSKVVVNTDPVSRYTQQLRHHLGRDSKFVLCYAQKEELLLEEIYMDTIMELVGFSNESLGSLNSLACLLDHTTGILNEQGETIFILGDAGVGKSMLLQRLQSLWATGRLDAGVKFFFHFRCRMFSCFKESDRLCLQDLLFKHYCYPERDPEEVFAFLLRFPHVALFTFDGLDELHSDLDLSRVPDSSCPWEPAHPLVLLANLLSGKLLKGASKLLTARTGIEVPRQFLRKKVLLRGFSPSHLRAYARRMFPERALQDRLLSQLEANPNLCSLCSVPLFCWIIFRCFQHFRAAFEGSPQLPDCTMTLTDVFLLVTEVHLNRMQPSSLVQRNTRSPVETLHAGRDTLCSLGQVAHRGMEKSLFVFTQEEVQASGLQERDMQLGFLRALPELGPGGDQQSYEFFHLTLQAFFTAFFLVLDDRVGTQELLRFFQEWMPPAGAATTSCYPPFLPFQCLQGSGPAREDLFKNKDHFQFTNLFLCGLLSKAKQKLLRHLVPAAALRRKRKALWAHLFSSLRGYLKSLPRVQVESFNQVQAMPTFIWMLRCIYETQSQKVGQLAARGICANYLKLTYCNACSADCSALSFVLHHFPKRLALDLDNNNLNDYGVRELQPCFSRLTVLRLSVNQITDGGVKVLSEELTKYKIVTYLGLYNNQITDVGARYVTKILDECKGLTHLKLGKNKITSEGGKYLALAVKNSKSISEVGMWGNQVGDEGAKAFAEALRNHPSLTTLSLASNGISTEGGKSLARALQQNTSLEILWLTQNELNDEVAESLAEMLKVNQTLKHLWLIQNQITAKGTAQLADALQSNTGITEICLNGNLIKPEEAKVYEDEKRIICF
Method in brief: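 Counter-screen in HEK-Blue NOD1 cells (HEK293 stably expressing human NOD1 plus an NF-κB-inducible SEAP reporter), seeded at 2.5 × 10^5 cells/mL in HEK-Blue detection medium. Compounds at 2 μM versus 0.1% DMSO vehicle, 18 h at 37 °C, 5% CO2. SEAP read as absorbance at 630 nm. Duplicates, at least two independent experiments.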

Activity [2]	Structure (SMILES)	Activity [1]
inactive	CCCCCCCCCCCCCCCCCC(=O)Oc1ccc(/C=C/C(=O)NCC(=O)N[C@@H](CO)C(=O)N[C@H](CCC(=O)OCC)C(=O)OCC)cc1OC	Non-Toxic
inactive	CCOC(=O)CC[C@@H](NC(=O)[C@H](COCc1ccccc1)NC(=O)CNC(=O)/C=C/c1ccc(O)c(OC)c1)C(=O)OCC	Non-Toxic
inactive	CCOC(=O)CC[C@@H](NC(=O)[C@H](CO)NC(=O)CNC(=O)/C=C/c1ccc(O)c(OC)c1)C(=O)OCC	Non-Toxic
inactive	COc1cc(/C=C/C(=O)NCC(=O)N[C@H](C(=O)N[C@H](CCC(=O)N2CCCC2)C(=O)OC(C)(C)C)C(C)C)ccc1O	Non-Toxic
inactive	CCCCNC(=O)CC[C@@H](NC(=O)[C@@H](NC(=O)CNC(=O)/C=C/c1ccc(O)c(OC)c1)C(C)C)C(=O)OC(C)(C)C	Non-Toxic
inactive	CCOC(=O)CC[C@@H](NC(=O)[C@@H](NC(=O)CNC(=O)/C=C/c1ccc(N)cc1)C(C)C)C(=O)OCC	Non-Toxic
inactive	CCCCCCCCCCCC(=O)Oc1ccc(/C=C/C(=O)NCC(=O)N[C@H](C(=O)N[C@H](CCC(=O)OC2CCCC2)C(=O)OC2CCCC2)C(C)C)cc1OC	Non-Toxic
inactive	CCOC(=O)CC[C@@H](NC(=O)[C@@H](NC(=O)CNC(=O)/C=C/c1ccc([N+](=O)[O-])cc1)C(C)C)C(=O)OCC	Non-Toxic
inactive	CCOC(=O)CC[C@@H](NC(=O)[C@@H](NC(=O)CNC(=O)C1CC1c1ccc(OC)c(OC)c1)C(C)C)C(=O)OCC (some centres undefined)	Non-Toxic
inactive	COc1cc(/C=C/C(=O)NCC(=O)N[C@H](C(=O)N[C@H](CCC(=O)OC(C)(C)C)C(=O)N2CCCC2)C(C)C)ccc1O	Non-Toxic
inactive	CCCCCCCCCCCCCCCCCC(=O)Oc1ccc(/C=C/C(=O)NCC(=O)N[C@@H](COCc2ccccc2)C(=O)N[C@H](CCC(=O)OCC)C(=O)OCC)cc1OC	Non-Toxic
inactive	COc1cc(/C=C/C(=O)NCC(=O)N[C@H](C(=O)N[C@H](CCC(=O)OC2CCCC2)C(=O)OC2CCCC2)C(C)C)ccc1OC(C)=O	Non-Toxic
inactive	CCCCNC(=O)CC[C@@H](NC(=O)[C@@H](NC(=O)CNC(=O)/C=C/c1ccc(O)c(OC)c1)C(C)C)C(=O)NCCCC	Non-Toxic
inactive	CCNC(=O)CC[C@@H](NC(=O)[C@@H](NC(=O)CNC(=O)/C=C/c1ccc(O)c(OC)c1)C(C)C)C(=O)NCC	Non-Toxic
inactive	CONC(=O)CC[C@@H](NC(=O)[C@@H](NC(=O)CNC(=O)/C=C/c1ccc(O)c(OC)c1)C(C)C)C(=O)OC(C)(C)C	Non-Toxic
inactive	COc1cc(/C=C/C(=O)NCC(=O)N[C@H](C(=O)N[C@H](CCC(=O)OC(C)(C)C)C(=O)OC(C)(C)C)C(C)C)ccc1O	Non-Toxic

Activity [2]	Structure (SMILES)	Activity [1]
inactive	CCOC(=O)CC[C@@H](NC(=O)[C@@H](NC(=O)CNC(=O)CCc1ccc(O)c(OC)c1)C(C)C)C(=O)OCC	Non-Toxic
inactive	CCOC(=O)CC[C@@H](NC(=O)[C@@H](NC(=O)CNC(=O)/C=C/c1ccc(O)c(O)c1)C(C)C)C(=O)OCC	Non-Toxic
inactive	CCOC(=O)CC[C@@H](NC(=O)[C@@H](NC(=O)CNC(=O)CCCc1ccc(O)c(OC)c1)C(C)C)C(=O)OCC	Non-Toxic
inactive	CCOC(=O)CC[C@@H](NC(=O)[C@@H](NC(=O)CNC(=O)/C=C/c1ccc(O)c(OC)c1)[C@@H](C)O)C(=O)OCC	Non-Toxic
inactive	COc1cc(/C=C/C(=O)NCC(=O)N[C@H](C(=O)N[C@H](CCC(=O)N(C)OC)C(=O)OC(C)(C)C)C(C)C)ccc1O	Non-Toxic
inactive	COc1cc(/C=C/C(=O)NCC(=O)N[C@H](C(=O)N[C@H](CCC(=O)OC(C)(C)C)C(=O)N(C)OC)C(C)C)ccc1O	Non-Toxic
inactive	CCOC(=O)CC[C@@H](NC(=O)[C@@H](NC(=O)CNC(=O)C1CC1c1ccc(O)c(OC)c1)C(C)C)C(=O)OCC (some centres undefined)	Non-Toxic
inactive	CCOC(=O)CC[C@@H](NC(=O)[C@@H](NC(=O)CNC(=O)[C@@H]1C[C@H]1c1ccc(F)c(F)c1)C(C)C)C(=O)OCC	Non-Toxic
inactive	CCOC(=O)CC[C@@H](NC(=O)[C@@H](NC(=O)CNC(=O)C1CC1c1ccc(F)c(F)c1)C(C)C)C(=O)OCC (some centres undefined)	Non-Toxic
inactive	CCCCCCCCCCCCCCCCCC(=O)Oc1ccc(/C=C/C(=O)NCC(=O)N[C@H](C(=O)N[C@H](CCC(=O)OC2CCCC2)C(=O)OC2CCCC2)C(C)C)cc1OC	Non-Toxic
inactive	CCCCCCCCCCCCCCCCCC(=O)NCCCC[C@H](NC(=O)CC[C@@H](NC(=O)[C@@H](NC(=O)CNC(=O)/C=C/c1ccc(O)c(OC)c1)C(C)C)C(=O)OCC)C(=O)OC	Non-Toxic
inactive	CCOC(=O)CC[C@@H](NC(=O)[C@@H](NC(=O)CNC(=O)/C=C/c1ccc(C(C)C)cc1)C(C)C)C(=O)OCC	Non-Toxic
inactive	CCOC(=O)CC[C@@H](NC(=O)[C@@H](NC(=O)CNC(=O)/C=C/c1ccc(OC)c(OC)c1)C(C)C)C(=O)OCC	Non-Toxic
inactive	CCOC(=O)[C@@H](CCC(=O)N[C@@H](CCCCN)C(=O)OC)NC(=O)[C@@H](NC(=O)CNC(=O)/C=C/c1ccc(O)c(OC)c1)C(C)C	Non-Toxic
inactive	CCOC(=O)CC[C@@H](NC(=O)[C@@H](NC(=O)CNC(=O)[C@H]1C[C@@H]1c1ccc(F)c(F)c1)C(C)C)C(=O)OCC	Non-Toxic
inactive	CCCCCCCCCCCCCCCCCCOC(=O)CC[C@@H](NC(=O)[C@@H](NC(=O)CNC(=O)/C=C/c1ccc(O)c(OC)c1)C(C)C)C(=O)OCCCCCCCCCCCCCCCCCC	Non-Toxic
